Results pooled from the literature.
Compare with care: the assays were run in different laboratories.
CDK4: Cyclin-dependent kinase 4 (CDK4, Homo sapiens, UniProt P11802)
CDK4 with cyclin D1: Cyclin-dependent kinase 4, with cyclin D1 (CDK4, Homo sapiens, UniProt P11802)
CDK4 with cyclin D3: Cyclin-dependent kinase 4, with cyclin D3 (CDK4, Homo sapiens, UniProt P11802)

Structure (SMILES)	target	test	setting	remaining binding [%]
O=C(NCC1CCOCC1)c1n[nH]cc1NC(=O)c1c(F)cccc1F	CDK4	binding, competition with immobilised ligand	1 µM	92
C=CC(=O)N1CCC(C(=O)NCC(=O)N2CCN(c3nc(-c4cnc(N)nc4C(F)F)nc(N4CCOCC4)n3)CC2)CC1	CDK4 with cyclin D1	binding, competition with immobilised ligand	1 µM	83
CC(C)CC(=O)N1CCc2nc(-c3ccc(Br)cc3)nc(N(C)Cc3ccccc3)c2C1	CDK4 with cyclin D3	cell-free assay, competition with immobilised ligand	0.1 µM	100
c1cncc(-c2cccc(Nc3nccc(NC4CCCCC4)n3)c2)c1	CDK4	binding, competition with immobilised ligand	10 µM	100
O=C(Nc1c[nH]nc1C(=O)NC1CCNCC1)c1cc(F)cc(F)c1	CDK4	binding, competition with immobilised ligand	1 µM	100
Nc1ncc2c(n1)-c1c([nH]c3ccc(C#CC4CC4)cc13)CCCC2	CDK4	binding, competition with immobilised ligand	1 µM	84
CN(C)c1nccc(-c2cnc3ncccn23)n1	CDK4 with cyclin D3	binding	1 µM	48
CCN1CCN(Cc2ccc(C(=O)Nc3ccc(C)c(Oc4ccc5c(c4)CC(=O)N5)c3)cc2C(F)(F)F)CC1	CDK4 with cyclin D3	binding, competition with immobilised ligand	1 µM	100
COc1cnc(Nc2cccc(S(N)(=O)=O)c2)nc1N1CCN(c2ccccc2)C(=O)C1	CDK4 with cyclin D1	binding, competition with immobilised ligand	1 µM	100
CN(C)CC#Cc1ccc(OCCCc2sc(N3CCc4cccc(C(=O)Nc5nc6ccccc6s5)c4C3)nc2C(=O)O)c(F)c1	CDK4 with cyclin D3	cell-free assay, competition with immobilised ligand	1 µM	100
CN(C)c1ncc(F)c(-c2cnn3ncccc23)n1	CDK4	binding	1 µM	100
CNC(=O)[C@@H]1CC[C@@H](n2c(-c3ccc4cnccc4c3)nc3ccc(C(=O)NCc4cccc(C(N)=O)c4)cc32)C1	CDK4	binding, competition with immobilised ligand	1 µM	100
Cc1cc(NC(=O)c2cccc(S(F)(F)(F)(F)F)c2)cc(-n2ccn3nc(-c4cccnc4)cc23)c1	CDK4	cell-free assay, competition with immobilised ligand	1 µM	79.3
c1cnn2ncc(-c3ccnc(N4CCC45COC5)n3)c2c1	CDK4 with cyclin D3	binding	1 µM	68
O=C(c1ccc(Nc2ncc(Cl)c(-c3ccc(Cl)s3)n2)cc1)N1CCC(N2CCCC2)CC1	CDK4	binding, competition with immobilised ligand	1 µM	1.3
C[C@@H](c1ccc(-n2cnc3c(N)ncnc32)cc1)N1CCc2nn(C)c(Cc3ccccc3)c2C1=O	CDK4 with cyclin D3	binding, competition with immobilised ligand	0.1 µM	68
O=C(NCCCN1CCOCC1)c1ccc(Nc2ncc(Cl)c(-c3ccc(Cl)s3)n2)cc1	CDK4 with cyclin D3	binding, competition with immobilised ligand	1 µM	8.4

Structure (SMILES)	target	test	setting	remaining binding [%]
FC(F)(F)Oc1cccc(-c2cnc3ccc(-c4ccncc4)nn23)c1	CDK4 with cyclin D1	cell-free assay, competition with immobilised ligand	5 µM	46
O=C(c1ccc(Nc2ncc(Cl)c(-c3cc4ccccc4s3)n2)cc1)N1CCC(N2CCCC2)CC1	CDK4 with cyclin D3	binding, competition with immobilised ligand	1 µM	0.8
C[C@H]1CCN(c2nccc(-c3cnn4ncccc34)n2)C1	CDK4	binding	1 µM	95
Cc1cnc(Nc2ccc(C(=O)N3CCC(N4CCCC4)CC3)cc2)nc1-c1cc2ccccc2s1	CDK4 with cyclin D1	binding, competition with immobilised ligand	1 µM	1.7
COc1cnc(Nc2cccc(S(N)(=O)=O)c2)nc1N1CCN(c2ccccc2)CC1	CDK4 with cyclin D3	binding, competition with immobilised ligand	1 µM	93
Cc1c[nH]c2nccc(Oc3c(F)cc(Nc4cc(Cl)nc(N)n4)cc3F)c12	CDK4	cell-free assay, competition with immobilised ligand	0.1 µM	67
CN(c1nccc(-c2cnn3ncccc23)n1)C1CC1	CDK4	binding	1 µM	100
C[C@@H]1CN(c2cc(-c3nn(C)c4ccc(OC5(C)CC5)cc34)ncn2)C[C@H](C)O1	CDK4 with cyclin D3	cell-free assay, competition with immobilised ligand	1 µM	71
Cc1cnn2ncc(-c3ccnc(N(C)C)n3)c2c1	CDK4 with cyclin D1	binding	1 µM	84
O=C(c1ccc(Nc2nccc(-c3cc4ccccc4s3)n2)cc1)N1CCC(N2CCCC2)CC1	CDK4 with cyclin D1	binding, competition with immobilised ligand	1 µM	25
CNC(=O)c1ccc(Nc2ncc(C(F)(F)F)c(NCc3nccnc3N(C)S(C)(=O)=O)n2)cc1	CDK4	cell-free assay, competition with immobilised ligand	0.1 µM	100
COc1ncc2cc3ccccc3nc2c1C#N	CDK4	cell-free assay, competition with immobilised ligand	5 µM	74
c1ccc(N2CCN(Cc3nc4ccccc4[nH]3)CC2)nc1	CDK4	binding, competition with immobilised ligand	1 µM	100
N[C@@H]1CCN(c2nccc(-c3cnn4ncccc34)n2)C1	CDK4 with cyclin D3	binding	1 µM	100
N#CC1(c2ccccn2)CCN(Cc2cc(C(=O)N3CCCC3)c(=O)n3ccccc23)CC1	CDK4 with cyclin D1	cell-free assay, competition with immobilised ligand	1 µM	100
O=C(NCCCN1CCOCC1)c1ccc(Nc2nccc(-c3cc4ccccc4s3)n2)cc1	CDK4	binding, competition with immobilised ligand	1 µM	55
